# Assays:
# [1] = organism: Rattus norvegicus; experiment: Tested for inhibition in the rat paw injected with carrageenan.; format: functional; set-up: concentration or dose not given beside the values
# [2] = test system: Rattus norvegicus; experiment: Effective dose against carrageenan edema(peroral administration); format: functional; conditions: po
# Summary of the method: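 Sprague-Dawley rats fasted 18 h, dosed orally in 0.5% carboxymethylcellulose suspension 1 h before 0.1 mL of 1% carrageenan into right hind paw plantar tissue. Paw swelling in treated versus control rats measured 3 h post-carrageenan by mercury-displacement plethysmometry; ED50 given in mg/kg po.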
# [3] = test system: Rattus norvegicus; experiment: Minimum effective dose against adjuvant arthritis on administration); format: functional; conditions: read-out: MED
# Summary of the method: (§1)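 Female Lewis rats given adjuvant arthritis by plantar M. butyricum in mineral oil. Oral daily dosing either from adjuvant day to day 28 (continuous), day 16 to day 28 (therapeutic), or day 5 pre- to day 5 postadjuvant (prophylactic). MED: lowest dose producing significant (p < 0.05) inhibition of noninjected paw swelling on day 28, by plethysmometry.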
# [4] = test system: Rattus norvegicus; experiment: Minimum effective dose against adjuvant arthritis on prophylactic dosing (peroral administration); format: functional; conditions: po, read-out: MED; summary of the method: as §1
# [5] = Lethal dose in rats(peroral administration); format: toxicity, organism-based; conditions: rat, in vivo, po
# [6] = organism: Rattus norvegicus; experiment: Average percent inhibition (arthritis score=3) of the swelling of both injected and non injected paw was measured; format: functional
# Summary of the method: (§2)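 Adjuvant arthritis in inbred female Lewis rats, groups of six, acclimatized 2 weeks. Arthritis induced by injecting 0.1 mL M. butyricum in mineral oil (3 mg/mL) into right hind paw plantar tissue. Oral dosing daily from adjuvant day to day 28: 10 (mg/kg)/day if mouse oral LD50 ≥1000 mg/kg, else 5 (mg/kg)/day. Swelling of injected and noninjected paws measured day 28 by mercury-displacement plethysmometry; mean percent inhibition scored 0–3.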
# [7] = test system: Rattus norvegicus; experiment: Total score is the sum of scores obtained in the adjuvant arthritis, acute toxicity, carrageenan edema, and prostaglandin synthetase assay; format: functional
# [8] = test system: Rattus norvegicus; experiment: Effective dose against analgesic activity (peroral administration); format: functional; conditions: po
# [9] = organism: Rattus norvegicus; experiment: Minimum effective dose is the lowest dose preventing any futher increase in body temperature; format: functional; conditions: read-out: MED
# Summary of the method: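 Antipyretic test, oral dosing; MED defined as the lowest dose preventing any further increase of body temperature.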
# [10] = test system: Rattus norvegicus; experiment: Minimum effective dose against adjuvant arthritis on therapeutic dosing (peroral administration); format: functional; conditions: po, read-out: MED; summary of the method: as §1
# [11] = test system: Rattus norvegicus; experiment: Effective dose against nystatin edema(peroral administration); format: functional; conditions: po
# [12] = test system: Rattus norvegicus; experiment: Effective dose against gastroulcerogenic activity (peroral administration); format: functional; conditions: po
# Summary of the method: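 Groups of six Sprague-Dawley rats given oral doses once daily for 3 days; inner stomach surface examined for lesions 24 h after last dose. ED50 is the dose giving macroscopically visible lesions in 50% of rats.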
# [13] = Toxic score (3) was measured as lethal dose in orally administered mice; format: toxicity, organism-based; conditions: mouse, in vivo, po
# Summary of the method: (§3)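 Score derived from mouse oral LD50 (Litchfield–Wilcoxon, four mice per dose), in mg/kg: >1000 = 3; 500-1000 = 2; <500 = 1.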
# [14] = Lethal dose in mice(peroral administration); format: toxicity, organism-based; conditions: mouse, in vivo, po
# Summary of the method: (§4)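 Median lethal dose found after oral dosing of mice, four mice per dose level, and calculated by the Litchfield–Wilcoxon method.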
# [15] = biological target: T1, Cyclooxygenase (Bos taurus) (UniProt O62664+O62698); experiment: Inhibition of prostaglandin synthetase in bovine seminal vesicle microsomes using Beckman liquid scintillation counter at 10 e-5 M; conditions: Microsome
# [16] = Lethal dose in mice determined by Litchfield and Wilcoxon methods after peroral administration.; format: toxicity, organism-based; conditions: mouse, in vivo, po; summary of the method: as §4
# [17] = organism: Rattus norvegicus; experiment: Tested for inhibition in the rat paw not injected with […].; format: functional; set-up: concentration or dose not given beside the values
# Summary of the method: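 Adjuvant-induced arthritis, female Lewis rats, six per group: M. butyricum in mineral oil (3 mg/mL, 0.1 mL) injected into right hind paw plantar tissue. Daily oral dosing from adjuvant day to day 28, 10 or 5 (mg/kg)/day according to mouse oral LD50 (≥1000 or <1000 mg/kg). Injected and noninjected paw swelling read by mercury-displacement plethysmometry on day 28.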
# [18] = Inhibitory concentration against PG synthetase; format: functional
# [19] = test system: Rattus norvegicus; experiment: Percent inhibition of carrageenan paw edema in rat, administered orally at a dose of one tenth of oral lethal dose in mice; format: functional
# Summary of the method: (§5)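 1 h later, 0.1 mL of 1% carrageenan was injected into the right hind-paw plantar tissue. Paw swelling was measured by mercury-displacement plethysmometry 3 h after carrageenan, compared with controls.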
# [20] = organism: Rattus norvegicus; experiment: Tested for enhancement in the rat paw not injected with carrageenan.; format: functional
# [21] = organism: Rattus norvegicus; experiment: Tested for enhancement in the rat paw injected with carrageenan.; format: functional
# [22] = organism: Rattus norvegicus; experiment: Average percent inhibition of the swelling of both injected and non injected paw was measured; format: functional; summary of the method: as §2
# [23] = biological target: T1, Cyclooxygenase (Bos taurus); experiment: Tested for Prostaglandin Synthetase inhibition in Bovine seminal vesicle microsomes using Beckman liquid scintillation counter at 10 e-5 M; conditions: Microsome
# [24] = test system: Rattus norvegicus; experiment: Tested for percent inhibition of carrageenan paw edema in rat, administered orally at a dose of one tenth of oral lethal dose in mice; format: functional
# Summary of the method: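 Sprague-Dawley rats fasted 18 h; compound suspended in 0.5% carboxymethylcellulose, given orally 1 h before 0.1 mL of 1% carrageenan suspension injected into the plantar tissue of the right hind paw. Paw swelling measured by mercury-displacement plethysmometry 3 h after carrageenan, treated versus controls. Mouse oral LD50 was from the Litchfield-Wilcoxon method with four mice per dose.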
# [25] = Toxic score was measured as lethal dose in orally administered mice;Values ranges from: 500-1000; format: toxicity, organism-based; conditions: mouse, in vivo, po; summary of the method: as §3
# [26] = organism: Rattus norvegicus; experiment: Average percent inhibition (arthritis score=0) of the swelling of both injected and non injected paw was measured; format: functional; summary of the method: as §2
# [27] = organism: Rattus norvegicus; experiment: Average percent inhibition (arthritis score)of the swelling of both injected and non injected paw was measured; […]; format: functional
# [28] = Tested for percent inhibition of carrageenan paw edema in rat, administered orally at a dose of one tenth of lethal dose; format: organism-based; conditions: in vivo, po; summary of the method: as §5
# [29] = organism: Rattus norvegicus; experiment: Average percent inhibition (arthritis score) of the swelling of both injected and non injected paw was measured; […]; format: functional
# [30] = organism: Rattus norvegicus; experiment: Average percent inhibition (arthritis score=2) of the swelling of both injected and non injected paw was measured;values ranges from: […]-[…]; format: functional
Compound,Inhibition [1] [%],Total score [7],LD50 [13] [mg/kg],inhibition [15] [%],LD50 [16] [mg/kg],Inhibition [17] [%],Inhibition [19] [%],further results
Cc1cc(/N=C(\Nc2nccs2)NC2CCCCC2)c2ccccc2n1 [TIMEGADINE],53,12,> 1000,100,> 1000,63,68,ED50 [2]: 29.6 mg/kg; minimal effective dose [3]: 3 mg/kg; minimal effective dose [4]: 10 mg/kg; LD50 [5]: 1220 mg/kg; Inhibition [6]: >=50%; ED50 [8]: 68.5 mg/kg; minimal effective dose [9]: 12.4 mg/kg; minimal effective dose [10]: 10 mg/kg; ED50 [11]: 26.5 mg/kg; ED50 [12]: 170 mg/kg; LD50 [14]: > 1000 mg/kg; IC50 [18]: 2500 nM
Cc1csc(/N=C(\Nc2cc(C)nc3ccccc23)NC2CCCCC2)n1,,7,> 1000,89.3,> 1000,,38,Enhancement [20]: 23%; Enhancement [21]: 15%; Inhibition [22]: <10%
Cc1cc(N/C(=N/C2CCCCC2)NC2NC=CS2)c2ccccc2n1 (stereo not drawn),,,,,> 1000,,33,inhibition [23]: 12.6%
COc1ccc2c(c1)c(CC(=O)O)c(C)n2C(=O)c1ccc(Cl)cc1 [INDOMETHACIN],,,,,24.3,,,ED50 [2]: 3.5 mg/kg; minimal effective dose [3]: 1 mg/kg; minimal effective dose [4]: 2 mg/kg; ED50 [8]: 6.5 mg/kg; minimal effective dose [9]: 1.6 mg/kg; minimal effective dose [10]: < 1 mg/kg; ED50 [11]: > 6 mg/kg; ED50 [12]: 4.6 mg/kg; LD50 [24]: 12 mg/kg
CCOc1cc(N/C(=N/C(C)(C)C)Nc2nccs2)c2ccccc2n1,8,6,,88.9,800,13,39,LD50 [25]: 1000 mg/kg; Inhibition [26]: <10%
Cc1cc(N/C(=N/C(C)(C)C)Nc2nnc(C)s2)c2ccccc2n1,45,9,> 1000,33,> 1000,51,85,Inhibition [27]: 49%
CCCCCC/N=C(\Nc1nccs1)Nc1cc(C)nc2ccccc12,,,,-23.8,,,,LD50 [28]: 8 mg/kg
Cc1cc(/N=C(\Nc2cc(C)nc3ccccc23)NC2CCCCC2)sn1,1,9,> 1000,83.2,> 1000,21,48,Inhibition [29]: 29%
Cc1cc(N/C(=N\C2CC2)Nc2nccs2)c2ccccc2n1,53,7,,15.8,600,30,65,Inhibition [30]: 49%

# From ChEMBL document CHEMBL1121519, “Basic antiinflammatory compounds. N,N',N''-Trisubstituted guanidines” (J Med Chem, 1980)
